Data reported in ChEMBL document CHEMBL1131093, “ATP-Citrate lyase as a target for hypolipidemic intervention. 2. Synthesis and evaluation of (3R,5S)-omega-substituted-3-carboxy-3, 5-dihydroxyalkanoic acids and their gamma-lactone prodrugs as inhibitors of the enzyme in vitro and in vivo” (J Med Chem, 1998).
Several values for one entry are separate records, joined by “and”; a condition that tells them apart may be missing. Equal entries are not always repeated.

Key:
[1] = biological target: T1, ATP-citrate synthase (Rattus norvegicus, UniProt P16638); test: Inhibitory activity was tested against rat ATP-Citrate Lyase (ACL) enzyme
T1 sequence (P16638 whole entry): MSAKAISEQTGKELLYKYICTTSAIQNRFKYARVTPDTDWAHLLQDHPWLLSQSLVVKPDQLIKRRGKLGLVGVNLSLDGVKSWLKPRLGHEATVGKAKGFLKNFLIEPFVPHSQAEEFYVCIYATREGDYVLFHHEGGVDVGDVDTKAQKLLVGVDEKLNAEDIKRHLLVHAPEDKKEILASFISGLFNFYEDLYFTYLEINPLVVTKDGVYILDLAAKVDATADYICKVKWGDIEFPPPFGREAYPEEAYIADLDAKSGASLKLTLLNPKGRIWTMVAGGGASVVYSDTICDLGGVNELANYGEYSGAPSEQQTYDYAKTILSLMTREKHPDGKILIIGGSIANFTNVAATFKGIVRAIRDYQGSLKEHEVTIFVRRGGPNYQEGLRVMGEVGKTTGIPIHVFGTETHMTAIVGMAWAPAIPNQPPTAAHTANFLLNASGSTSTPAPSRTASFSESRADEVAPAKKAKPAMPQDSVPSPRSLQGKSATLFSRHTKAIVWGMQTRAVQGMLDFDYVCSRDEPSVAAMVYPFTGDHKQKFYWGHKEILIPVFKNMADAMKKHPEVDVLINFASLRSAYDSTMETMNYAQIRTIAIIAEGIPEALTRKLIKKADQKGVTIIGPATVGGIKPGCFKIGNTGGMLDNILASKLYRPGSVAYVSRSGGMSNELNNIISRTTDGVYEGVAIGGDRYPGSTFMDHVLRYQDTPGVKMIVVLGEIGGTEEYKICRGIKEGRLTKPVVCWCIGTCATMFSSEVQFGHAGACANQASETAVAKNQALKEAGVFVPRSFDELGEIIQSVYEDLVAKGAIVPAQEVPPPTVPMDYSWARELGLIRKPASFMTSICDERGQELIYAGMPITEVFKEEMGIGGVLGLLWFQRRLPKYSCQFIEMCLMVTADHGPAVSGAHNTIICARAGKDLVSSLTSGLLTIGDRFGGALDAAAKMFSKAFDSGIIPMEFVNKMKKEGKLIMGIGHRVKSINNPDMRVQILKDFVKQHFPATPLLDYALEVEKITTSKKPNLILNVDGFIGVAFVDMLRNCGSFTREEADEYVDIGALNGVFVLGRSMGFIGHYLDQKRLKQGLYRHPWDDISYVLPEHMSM

[2] = biological target: T2, ATP-citrate synthase (Homo sapiens) (UniProt P53396); test: Inhibitory activity was tested against human recombinant ATP-Citrate Lyase (ACL) enzyme at 100 uM
T2 sequence (whole entry): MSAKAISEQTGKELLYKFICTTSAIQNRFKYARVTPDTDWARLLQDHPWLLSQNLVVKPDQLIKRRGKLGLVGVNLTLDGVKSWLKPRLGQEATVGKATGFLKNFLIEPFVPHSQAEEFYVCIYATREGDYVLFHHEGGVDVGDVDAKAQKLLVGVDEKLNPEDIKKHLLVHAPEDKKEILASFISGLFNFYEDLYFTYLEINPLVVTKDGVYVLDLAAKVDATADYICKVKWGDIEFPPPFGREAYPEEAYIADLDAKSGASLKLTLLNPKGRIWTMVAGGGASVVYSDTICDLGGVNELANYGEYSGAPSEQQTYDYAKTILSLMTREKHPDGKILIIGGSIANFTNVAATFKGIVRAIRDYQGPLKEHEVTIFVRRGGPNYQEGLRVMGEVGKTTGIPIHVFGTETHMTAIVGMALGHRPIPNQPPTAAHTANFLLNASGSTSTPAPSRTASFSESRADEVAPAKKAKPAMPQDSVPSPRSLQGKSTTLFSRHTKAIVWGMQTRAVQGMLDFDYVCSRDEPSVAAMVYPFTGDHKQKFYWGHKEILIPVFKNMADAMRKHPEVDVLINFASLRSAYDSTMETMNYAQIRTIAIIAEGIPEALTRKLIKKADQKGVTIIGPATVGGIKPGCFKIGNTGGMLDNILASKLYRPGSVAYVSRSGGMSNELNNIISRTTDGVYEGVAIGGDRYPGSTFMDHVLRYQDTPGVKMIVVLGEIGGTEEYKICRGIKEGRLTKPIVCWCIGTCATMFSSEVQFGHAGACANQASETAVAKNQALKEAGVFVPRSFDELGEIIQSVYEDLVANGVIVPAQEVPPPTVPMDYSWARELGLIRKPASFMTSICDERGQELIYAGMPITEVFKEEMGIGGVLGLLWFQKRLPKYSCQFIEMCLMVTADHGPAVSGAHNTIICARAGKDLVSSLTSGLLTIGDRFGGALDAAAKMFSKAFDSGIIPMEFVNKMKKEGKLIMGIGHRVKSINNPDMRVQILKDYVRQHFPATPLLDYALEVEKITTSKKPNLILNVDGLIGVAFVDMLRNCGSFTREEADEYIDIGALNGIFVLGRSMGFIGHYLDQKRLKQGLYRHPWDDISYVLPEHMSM

[3] = test system: HepG2; test: Inhibition of ATP levels in HepG2 cells was measured at 10 uM concentration.; format: functional, Homo sapiens; design: scale not given: the % may be the effect or the level left
In short: (§1)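 Compounds were applied to HepG2 cells as their γ-lactone prodrugs. De novo cholesterol synthesis, fatty acid synthesis and cellular ATP levels were each expressed as % of control. Significance was marked at p < 0.001.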

[4] = test system: HepG2; test: Inhibition of ATP levels in HepG2 cells was measured at 3 uM concentration.; format: functional, Homo sapiens; design: scale not given: the % may be the effect or the level left; in short: as §1
[5] = test system: HepG2; test: Inhibition of cholesterol synthesis in HepG2 cells was measured at 10 uM concentration.; format: functional, Homo sapiens; design: scale not given: the % may be the effect or the level left; in short: as §1
[6] = test system: HepG2; test: Inhibition of cholesterol synthesis in HepG2 cells was measured at 3 uM concentration.; format: functional, Homo sapiens; design: scale not given: the % may be the effect or the level left; in short: as §1
[7] = test system: HepG2; test: Inhibition of fatty acid synthesis in HepG2 cells was measured at 3 uM concentration.; format: functional, Homo sapiens; design: scale not given: the % may be the effect or the level left; in short: as §1
[8] = test system: Rattus norvegicus; test: % Reduction of plasma triglyceride in the rat was measured at dose 37.5 mg/kg/d; format: functional
In short: (§2)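 Male Sprague-Dawley rats were kept on a reverse 12 h light/12 h dark cycle with free access to RM1 powdered diet and water. Compound was given orally by gavage as two doses 24 h apart. Blood was drawn mid dark cycle, 4 h after the second dose, into EDTA. Plasma was separated at 1500g for 15 min. Triglyceride was measured enzymatically (GPO-PAP) and reported as % reduction from control.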

[9] = test system: Rattus norvegicus; test: % Reduction of plasma triglyceride in the rat was measured at dose 75 mg/kg/d; format: functional; in short: as §2
[10] = test system: HepG2; test: (§3) Inhibition of fatty acid synthesis in HepG2 cells was measured at 10 uM concentration.; format: functional, Homo sapiens; design: scale not given: the % may be the effect or the level left; in short: as §1
[11] = test system: HepG2; test: Inhibition of fatty acid synthesis in HepG2 cells was measured at 5 uM concentration.; format: functional, Homo sapiens; design: scale not given: the % may be the effect or the level left; in short: as §1
[12] = test system: HepG2; test: Inhibition of ATP levels in HepG2 cells was measured at 15 uM concentration.; format: functional, Homo sapiens; design: scale not given: the % may be the effect or the level left; in short: as §1
[13] = test system: HepG2; test: Inhibition of cholesterol synthesis in HepG2 cells was measured at 30 uM concentration.; format: functional, Homo sapiens; design: scale not given: the % may be the effect or the level left; in short: as §1
[14] = test system: HepG2; test: (§4) Inhibition of fatty acid synthesis in HepG2 cells was measured at 15 uM concentration.; format: functional, Homo sapiens; design: scale not given: the % may be the effect or the level left; in short: as §1
[15] = test system: HepG2; test: Inhibition of ATP levels in HepG2 cells was measured at 30 uM concentration.; format: functional, Homo sapiens; design: scale not given: the % may be the effect or the level left; in short: as §1
[16] = test system: HepG2; test: Inhibition of ATP levels in HepG2 cells was measured at 5 uM concentration.; format: functional, Homo sapiens; design: scale not given: the % may be the effect or the level left; in short: as §1
[17] = test system: HepG2; test: Inhibition of cholesterol synthesis in HepG2 cells was measured at 15 uM concentration.; format: functional, Homo sapiens; design: scale not given: the % may be the effect or the level left; in short: as §1
[18] = test system: HepG2; test: Inhibition of cholesterol synthesis in HepG2 cells was measured at 5 uM concentration.; format: functional, Homo sapiens; design: scale not given: the % may be the effect or the level left; in short: as §1
[19] = test system: HepG2; test: as §4; format: functional, Homo sapiens; design: scale not given: the % may be the effect or the level left; in short: as §1; remark: listed apart in the source
[20] = test system: HepG2; test: Inhibition of fatty acid synthesis in HepG2 cells was measured at 30 uM concentration.; format: functional, Homo sapiens; design: scale not given: the % may be the effect or the level left; in short: as §1
[21] = biological target: T3, ATP-citrate synthase (Homo sapiens, UniProt P53396); test: Inhibitory activity was tested against human recombinant ATP-Citrate Lyase (ACL) enzyme
T3 sequence (P53396 whole entry): T2 sequence (whole entry)
In short: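 Recombinant human ACL enzyme. Compounds purified as γ-lactones were hydrolysed back to the open hydroxy diacid with excess aqueous NaOH before being added to the assay buffer mix. Potency is reported as the reversible Ki for enzyme inhibition.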

[22] = test system: HepG2; test: Inhibition of ATP levels in HepG2 cells was measured at 100 uM concentration.; format: functional, Homo sapiens; design: scale not given: the % may be the effect or the level left; in short: as §1
[23] = test system: HepG2; test: Inhibition of cholesterol synthesis in HepG2 cells was measured at 100 uM concentration.; format: functional, Homo sapiens; design: scale not given: the % may be the effect or the level left; in short: as §1
[24] = biological target: T3, ATP-citrate synthase; test: Inhibitory activity against human recombinant ATP-Citrate Lyase (ACL) enzyme
In short: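 Human recombinant ATP-citrate lyase was used. Lactone intermediates were hydrolysed with aqueous NaOH to the hydroxy acid before being added to the enzyme buffer mix. Potency was reported as the reversible Ki.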

[25] = test system: HepG2; test: as §3; format: functional, Homo sapiens; design: scale not given: the % may be the effect or the level left; in short: as §1; remark: listed apart in the source

O=C(O)C[C@@](O)(CC(=O)CCCCCCc1ccc(Cl)cc1Cl)C(=O)O
Ki [1]: 1200 nM

Cc1ccc(C)n1-c1cc(Cl)ccc1CCCCCC[C@@H](O)C[C@](O)(CC(=O)O)C(=O)O
inhibition [2]: 67%

O=C(O)C[C@@]1(O)C[C@@H](CCCCCCc2ccc(Cl)cc2Cl)OC1=O
Control [3]: 97%
Control [4]: 97%
Control [5]: 53%
Control [6]: 98%
Control [7]: 114%
Reduction [8]: 31%
Reduction [9]: 56%
Control [10]: 74%

O=C(O)C[C@@]1(O)C[C@@H](CCCCCCc2ccc(Cl)cc2Cl)OC1=O (stereo in doubt; (-)-77)
Control [11]: 123%
Control [12]: 99% and 98%
Control [13]: 9%
Control [14]: 82%
Control [15]: 98%
Control [16]: 101%
Control [17]: 37% and 33%
Control [18]: 105%
Control [19]: 90%
Control [20]: 39%

O=C(O)C[C@@](O)(C[C@H](O)CCCCCCc1ccc(Cl)cc1Cl)C(=O)O (stereo in doubt; 45)
Ki [1]: 1000 nM
Ki [21]: 1000 nM
Control [22]: 104%
Control [23]: 84%

O=C(O)C[C@@](O)(C[C@H](O)CCCCCCc1ccc(Cl)cc1Cl)C(=O)O (stereo in doubt; (+)-45)
Ki [1]: 700 nM
Ki [24]: 880 nM

O=C(O)C[C@@]1(O)C[C@@H](CCCCCCc2ccc(Cl)cc2COc2ccccc2)OC1=O
Reduction [8]: 22%
Reduction [9]: 34%

O=C(O)C[C@@]1(O)C[C@@H](CCCCCCc2ccc(Cl)cc2-c2ccccc2)OC1=O
Control [3]: 96% and 100%
Control [25]: 88%
Control [4]: 98%
Control [15]: 95%
Control [5]: 65% and 60%
Control [6]: 101%
Control [7]: 108%
Control [10]: 75%
